# Measurements reported in ChEMBL document CHEMBL4765324, “Synthesis and biological evaluation of novel quinoline-piperidine scaffolds as antiplasmodium agents” (Eur J Med Chem, 2020).
# Tested on: not listed separately
# Experiment: Selectivity index, ratio of IC50 for CHO cells to IC50 for antiplasmodial activity against chloroquine-sensitive Plasmodium falciparum NF54
# Type: toxicity
# Details: hamster, CHO cells (cytotoxicity) versus Plasmodium falciparum NF54; read-out: Ratio IC50
# Summary of the method: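 CHO cytotoxicity measured by MTT colorimetric assay, using the antiplasmodial stock solutions. Six 10-fold dilutions in complete medium, 100 to 0.001 μg/ml, with emetine as reference. Triplicate on one occasion. IC50 from non-linear dose-response fit. NF54 IC50 came from the parasite lactate dehydrogenase assay. SI = IC50 CHO/IC50 NF54.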
row,SMILES,selectivity ratio
1,C=CCN1C[C@@H](OCc2ccccc2)[C@@H](CNc2ccnc3cc(Cl)ccc23)C(C)(C)C1 (relative stereo),10100

# Tested on: Plasmodium falciparum
# Experiment: Resistance index, ratio of IC50 for antiplasmodial activity against chloroquine-resistant Plasmodium falciparum K1 to IC50 for antiplasmodial activity against chloroquine-sensitive Plasmodium falciparum NF54
# Type: functional
# Details: not given
# Summary of the method: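 Asexual blood-stage P. falciparum K1 and NF54 kept in continuous culture (modified Trager–Jensen). Growth read by parasite lactate dehydrogenase assay (modified Makler). Ten 2-fold dilutions in complete medium, from 10 μg/ml to 20 ng/ml (or 1 μg/ml to 2 ng/ml). Chloroquine as reference. Triplicate on one occasion. IC50s from non-linear dose-response fit. RI = IC50 K1/IC50 NF54.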
row,SMILES,Ratio IC50
1,C=CCN1C[C@@H](OCc2ccccc2)[C@@H](CNCc2cc3ccccc3nc2Cl)C(C)(C)C1 (relative stereo),1.5
2,C=CCN1C[C@@H](OCc2ccccc2)[C@@H](CNCc2ccnc3ccccc23)C(C)(C)C1 (relative stereo),1.5
3,c1ccc(C23CCN(C2)C(CNc2ccnc4ccccc24)C3)cc1 (mixture of isomers),1.5
4,C=CCN1C[C@@H](OCc2ccccc2)[C@@H](CNc2ccnc3cc(Cl)ccc23)C(C)(C)C1 (relative stereo),2.2
5,C=CCN1CCC(CNc2ccnc3ccccc23)C(C)(C)C1 (stereo not given),0.3
6,C=CCN1C[C@@H](OCc2ccccc2)[C@@H](CNCc2ccc3ccccc3n2)C(C)(C)C1 (relative stereo),1.8
7,C=CCN1CCC(CNc2ccnc3cc(Cl)ccc23)C(C)(C)C1 (stereo not given),1.7
8,Oc1cccc2ccc(CNCC3CC4(c5ccccc5)CCN3C4)nc12 (mixture of isomers),6.4
9,Clc1ccc2c(NCC3CC4(c5ccccc5)CCN3C4)ccnc2c1 (mixture of isomers),1.6
